Screening data from PubChem BioAssay.
TbMetRS inhib – blocks T. brucei methionyl-tRNA synthetase activity. inhibition, % at 11.9 µM. hit rate 0.4% among 360,000. purified T. brucei MetRS, ATP depletion, Kinase-Glo luminescence;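 active = inhibition above a per-plate cutoff of the control wells' mean inhibition plus 3 SD, cut at about 5.5% in these data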;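 also: 0% = DMSO wells median and 100% = median of wells with control inhibitor compound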
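Test system: purified T. brucei MetRS enzyme. Also added: ATP, methionine and E. coli bulk tRNA substrates. Compound: 11.9 µM single point. Schedule: 15 min enzyme-compound preincubation, 2 h reaction, 10 min detection, 25 °C. Signal: luciferase luminescence of residual ATP, Kinase-Glo. Evaluation: percent inhibition versus plate control medians. Controls: DMSO wells, low control.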
HDAC3 inh – inhibitors of human histone deacetylase 3; O15379; recombinant HDAC3, fluorogenic peptide/trypsin coupled, fluorescence; inhibition, % at 8.3 µM; hit rate 0.15% among 320,000; in the data active = inhibition above about 26%, passing the limit was not always enough
CR mimetic SO – caloric restriction mimetics inhibiting age-related superoxide in yeast | S. cerevisiae aged cells, superoxide DHE fluorescence; active compounds read low | superoxide response (% of plate mean), % at 10 µM | hit rate 0.18% among 330,000 | AID 2690;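 active = superoxide response under a set limit, about three screen SD below normal, cut at about 65% in these data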;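 also: yeast aged for seven days with compound at 30 °C before DHE staining; 100% = average MFI of all compound-treated wells on the plate with controls excluded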
IDE inh – inhibitors of human insulin-degrading enzyme in cells. HEK cells, FAbetaB cleavage, fluorescence polarization. inhibition, % at 5.59 µM. hit rate 0.41% among 320,000. AID 434962;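 active = percent inhibition above the average of all tested compounds plus 3 SD, set per screening campaign, cut at about 16% in these data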;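 also: IDE supplied by intact live HEK cells; FP after avidin binding of uncleaved biotin substrate so inhibition keeps polarization high; 0% = DMSO wells and 100% = 60 µM reference IDE inhibitor Ii1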
Target sequence (P14735 whole entry, looked up): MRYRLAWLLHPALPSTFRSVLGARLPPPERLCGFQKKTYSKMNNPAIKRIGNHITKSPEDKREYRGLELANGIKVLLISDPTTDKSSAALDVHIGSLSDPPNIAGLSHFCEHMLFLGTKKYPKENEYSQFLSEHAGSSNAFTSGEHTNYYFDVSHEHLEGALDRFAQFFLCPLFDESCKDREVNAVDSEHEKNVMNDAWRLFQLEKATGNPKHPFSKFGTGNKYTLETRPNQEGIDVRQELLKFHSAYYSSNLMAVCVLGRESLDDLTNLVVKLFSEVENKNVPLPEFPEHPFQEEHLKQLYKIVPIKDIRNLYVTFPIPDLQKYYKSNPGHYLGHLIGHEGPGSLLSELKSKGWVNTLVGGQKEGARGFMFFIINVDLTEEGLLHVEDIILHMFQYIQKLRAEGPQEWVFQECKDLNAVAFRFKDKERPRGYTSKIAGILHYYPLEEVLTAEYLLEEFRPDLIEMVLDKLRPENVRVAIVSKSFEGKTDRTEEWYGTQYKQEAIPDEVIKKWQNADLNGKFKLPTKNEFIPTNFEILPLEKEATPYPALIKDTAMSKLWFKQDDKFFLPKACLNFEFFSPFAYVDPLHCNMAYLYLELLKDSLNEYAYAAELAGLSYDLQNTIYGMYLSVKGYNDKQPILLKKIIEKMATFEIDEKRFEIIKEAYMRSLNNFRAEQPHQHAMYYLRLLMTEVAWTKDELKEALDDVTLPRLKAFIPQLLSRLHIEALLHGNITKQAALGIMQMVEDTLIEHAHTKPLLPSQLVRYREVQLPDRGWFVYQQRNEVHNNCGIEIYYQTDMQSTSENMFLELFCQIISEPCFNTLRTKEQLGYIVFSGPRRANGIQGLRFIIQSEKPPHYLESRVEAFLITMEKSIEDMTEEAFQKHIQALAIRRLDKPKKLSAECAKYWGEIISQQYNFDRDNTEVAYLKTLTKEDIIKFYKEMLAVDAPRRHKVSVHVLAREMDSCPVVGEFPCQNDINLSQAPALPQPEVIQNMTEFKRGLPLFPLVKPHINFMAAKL
IDE cell activ – activators of human insulin-degrading enzyme in cells. activation, % at 5.96 µM. AID 493087. HEK cells, FAbeta-B cleavage, fluorescence polarization; 0% vehicle, 100% cell-free pure enzyme wells. P14735. hit rate 0.073% among 340,000;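 active = activation above the mean of all tested compounds plus 3 SD, set per screening campaign, cut at about 17% in these data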
Efflux pump inh – inhibitors of Candida antifungal efflux pumps expressed in yeast. S. cerevisiae Candida pump triplex, Nile Red efflux. hit rate 0.44% among 330,000. inhibition, % at 10 µM;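 active = plate passing quality check with inhibition over a set limit, or well fluorescence over plate mean plus 4 SD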;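 also: Nile Red retained in pooled yeast measured as flow cytometry median fluorescence; 0% = buffer negative control and 100% = Enniatin B positive control; higher means more Nile Red kept so more efflux inhibition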
TbMetRS confirm – confirmation of Trypanosoma brucei MetRS inhibitors | inhibition, % at 11.9 µM | T. brucei MetRS enzyme, luminescence (ATP depletion) | hit rate 93% among 1,400 | shares compounds with TbMetRS inhib; in the data active = inhibition above about 7%
Jurkat cytotox – counter-screen for T. brucei MetRS inhibitors: Jurkat cell cytotoxicity. shares compounds with TbMetRS inhib. Jurkat cells viability, ATP luminescence. inhibition, % at 8.3 µM. hit rate 12% among 1,400. AID 624413; in the data active = inhibition above about 15%;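 also: 0% = vehicle and 100% = reference inhibitor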
TbMetRS FP orth – T. brucei MetRS inhibition, orthogonal assay | inhibition, % at 11.9 µM | AID 651607 | purified T. brucei MetRS, fluorescence polarization | shares compounds with TbMetRS inhib | hit rate 44% among 1,400; in the data active = inhibition above about 17%;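 also: 0% = vehicle wells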
* marks the source's active call; other numbers are inactive results; . = not tested or not shown. Rows were chosen to be rich in hits. Some 1.4% of all compounds tested hit in one or more screens of this group.

SMILES	TbMetRS inhib	HDAC3 inh	CR mimetic SO	IDE inh	IDE cell activ	Efflux pump inh	TbMetRS confirm	Jurkat cytotox	TbMetRS FP orth
COc1cc2c(cc1OC)CN(c1ccc([N+](=O)[O-])cc1C#N)CC2	11.2*	0.3	105.7	5.4	1.0	0.2	19.4*	19.1*	8.2
CCN1C(=O)C(CC(=O)Nc2ccc(Br)cc2)N(CCCc2ccccc2)C1=S (stereo unspecified)	65.7*	4.0	89.8	-1.2	2.2	0.1	77.1*	8.4	62.2*
Cc1ccc2[nH]c(=O)c(CN(CC3CCCO3)C(=S)Nc3ccccc3)cc2c1 (stereo unspecified)	6.1*	6.1	111.3	2.0	4.0	-0.5	47.7*	5.7	27.2*
CCC(C(=O)NC(C)(C)C)n1c(C(c2ccccc2)c2ccccc2)nc2ccccc21 (stereo unspecified)	-0.3	.	.	.	.	.	.	.	.
Cc1c(NS(=O)(=O)c2cc(C(=O)NCc3cccc(Cl)c3)ccc2Cl)c(=O)n(-c2ccccc2)n1C	10.6*	.	.	.	1.2	.	33.8*	-0.4	24.4*
CCN1CCCC1Cn1cnc2c([nH]c3ccc(Cl)cc32)c1=O (stereo unspecified)	10.1*	-5.7	105.4	7.8	-4.7	0.0	14.4*	0.4	14.4
S=C(NCc1ccncc1)Nc1ccc(Cl)c(Cl)c1	1.9	4.9	82.8	0.5	0.3	0.0	.	.	.
Cc1ccc2cc(CN(CC3CCCO3)C(=S)Nc3ccccc3)c(=O)[nH]c2c1 (stereo unspecified)	-1.1	-3.3	102.8	-1.4	1.2	-0.1	.	.	.
CCOc1ccc(C2C3=C(CCCC3=O)Nc3nc(C(F)(F)F)nn32)cc1OC (stereo unspecified)	-0.1	11.9	89.3	1.3	1.7	0.1	.	.	.
COc1ccc(CNC(=O)CSc2nc3ccc(C)cc3[nH]2)cc1	28.5*	1.7	106.5	3.8	-2.9	0.1	48.3*	-1.7	20.8*
COc1ccc(NC(=O)N2c3ccc(OC)cc3C(C)=CC2(C)C)cc1	-0.3	-6.4	85.0	5.5	4.0	-0.1	.	.	.
CCOc1ccc2ccccc2c1CNCCc1ccc(S(N)(=O)=O)cc1	-0.1	0.5	98.1	.	7.7	0.0	.	.	.
CC(C)CN(C(=O)Cn1c(Cl)nc2c1c(=O)n(C)c(=O)n2C)C1CCS(=O)(=O)C1 (stereo unspecified)	-0.3	-0.5	98.6	-2.0	5.5	-0.1	.	.	.
Cc1cc2c(c(=O)n1CC1CCCO1)C(c1ccc3c(c1)OCO3)C(C#N)=C(N)O2 (stereo unspecified)	59.7*	-0.1	89.7	6.4	5.3	-0.2	75.5*	-2.9	49.1*
O=C(NCc1nc2ccccc2[nH]1)C1=C[C@@H](C2CCCCC2)C[C@@H](OCCCCO)O1	48.3*	3.3	92.5	-2.7	1.1	0.0	83.2*	-6.8	62.0*
COc1ccc2[nH]c(=O)c(CN(C(C)=O)C3CCCCC3)cc2c1	9.6*	0.8	103.0	2.9	2.7	0.0	15.1*	2.8	10.9
Clc1cccc(CNc2nc(-c3cccnc3)nc3ccccc23)c1	18.0*	.	.	.	-11.6	.	39.8*	11.8	28.4*
CCCCCc1c(CC)ncn1CCc1ccccc1OC	-2.0	.	.	.	.	.	.	.	.
COc1ccc2cc(CN(CC3CCCO3)C(=S)NCc3ccco3)c(=O)[nH]c2c1 (stereo unspecified)	-0.5	4.5	106.7	-2.3	1.4	0.3	.	.	.
COc1ccc(C(CC(=O)N2CCCC2)C(C)C)cc1 (stereo unspecified)	-0.2	5.7	92.7	3.0	1.1	0.0	.	.	.
Oc1ccc(N2CCN(c3nnnn3-c3ccccc3)CC2)cc1	-0.8	4.2	96.0	2.9	0.3	-0.1	.	.	.
O=C(COC(=O)c1cc(S(=O)(=O)N2CCOCC2)ccc1F)c1ccccc1	0.2	-1.7	97.3	0.0	2.4	-0.1	.	.	.
Cc1ccc2nc(SC(C)C(=O)NCc3ccc4c(c3)OCO4)[nH]c2c1 (stereo unspecified)	13.2*	8.0	97.8	-0.4	1.2	0.0	35.2*	2.1	14.5
CCN(CC)S(=O)(=O)c1ccc(N2CCCC2)c(NC(=O)c2ccc(OC)cc2OC)c1	-0.3	4.4	103.3	1.5	3.8	0.0	.	.	.
Cc1cc(C)n(CCC(=O)N/N=C/c2c(O)ccc3ccccc23)n1	6.5*	.	113.3	-2.9	7.4	0.0	13.9*	86.8*	10.7
SMILES	TbMetRS inhib	HDAC3 inh	CR mimetic SO	IDE inh	IDE cell activ	Efflux pump inh	TbMetRS confirm	Jurkat cytotox	TbMetRS FP orth
COc1ccc2nc(/C(C#N)=C\c3ccc(C(=O)O)cc3)[nH]c2c1	-0.2	8.4	97.3	8.7	-2.3	-0.1	.	.	.
O=C(Nc1ccccc1)Nc1ccc(Cl)c(S(=O)(=O)N2CCOCC2)c1	14.9*	1.4	90.8	3.4	5.8	-0.1	18.9*	14.3	14.9
COc1cc(-c2nnc(SCC(=O)OC3CCCCC3)o2)cc(OC)c1OC	-1.1	-3.2	112.5	-0.5	6.2	0.0	.	.	.
O=C(CP(=O)(c1ccccc1)c1ccccc1)Nc1nc2ccc(Cl)cc2s1	1.3	5.8	82.5	2.7	-2.4	-0.1	.	.	.
CC(C)(C)OC(=O)N[C@@H](C(=O)OC(C)(C)C)c1ccc2ccccc2c1	-0.3	3.3	124.2	4.3	3.7	-0.2	.	.	.
Cc1ccc2[nH]c(=O)c(CN(CC3CCCO3)C(=S)NCc3ccco3)cc2c1 (stereo unspecified)	12.2*	16.1	93.4	-2.4	3.1	-0.3	23.1*	3.0	12.4
S=C(NCc1cccnc1)Nc1cc(Cl)cc(Cl)c1	24.0*	6.9	96.9	-0.7	4.5	0.0	52.3*	4.6	30.1*
COc1ccc(NC(=O)N(Cc2cc3cc(C)ccc3[nH]c2=O)CC2CCCO2)cc1 (stereo unspecified)	11.6*	3.8	93.6	1.9	5.6	0.0	48.9*	12.5	17.5*
Cn1c2c(c(=O)n1-c1ccccc1)CSCC2	0.5	-0.5	99.5	-0.9	-2.3	0.0	.	.	.
Cc1c(NS(=O)(=O)c2cc(C(=O)NCc3cccnc3)ccc2Cl)c(=O)n(-c2ccccc2)n1C	-0.1	-11.7	81.4	0.8	5.4	-0.2	.	.	.
COc1cccc(C(c2c(C)[nH]n(-c3ccccc3)c2=O)c2c(C)[nH]n(-c3ccccc3)c2=O)c1O	8.1*	1.6	113.1	7.0	7.2	-0.3	1.8	-2.3	2.2
O=C(C=Cc1ccccc1)c1c[nH]c2ccccc2c1=O	36.6*	.	.	.	3.8	.	77.9*	93.3*	56.4*
CCCCc1c(-c2ccccc2OC)ncn1CCc1cccc(OC)c1	9.9*	.	.	.	.	.	23.2*	36.0*	1.0
COCC(=O)N(Cc1cc2cc(C)ccc2[nH]c1=O)c1cccc(C)c1C	5.6*	-5.6	99.2	-1.1	-2.3	-0.2	11.6*	-2.4	-0.9
